Measured values taken from ChEMBL document CHEMBL3286099, “Synthesized quercetin derivatives stimulate melanogenesis in B16 melanoma cells by influencing the expression of melanin biosynthesis proteins MITF and p38 MAPK” (Bioorg Med Chem, 2014).
Calls of active or inactive are those of the source. No cut-off for these calls is given here.

What was measured:
[1] = test system: B16-F0; experiment: Extracellular melanogenesis-stimulating activity in mouse B16F0 cells at 200 uM after 72 hrs by spectrophotometry relative to control; assay type: functional
Outline: (§1)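 B16-F0 cells in DMEM with 10% FBS were seeded at 5.0 × 10⁴ cells/well and adhered for 24 h. They were treated for 72 h at 200–10 µM or 50–6.25 µM, depending on compound series. Absorbance of the collected culture medium at 510 nm gave extracellular melanin, expressed as % of DMSO-treated control. Experiments were done twice.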

[2] = test system: B16-F0; experiment: Intracellular melanogenesis-stimulating activity in mouse B16F0 cells at 10 uM after 72 hrs by spectrophotometry relative to control; assay type: functional
[3] = test system: B16-F0; experiment: Extracellular melanogenesis-stimulating activity in mouse B16F0 cells at 10 uM after 72 hrs by spectrophotometry relative to control; assay type: functional; outline: as §1
[4] = test system: B16-F0; experiment: Intracellular melanogenesis-stimulating activity in mouse B16F0 cells at 200 uM after 72 hrs by spectrophotometry relative to control; assay type: functional
[5] = test system: B16-F0; experiment: Extracellular melanogenesis-stimulating activity in mouse B16F0 cells at 100 uM after 72 hrs by spectrophotometry relative to control; assay type: functional; outline: as §1
[6] = Cytotoxicity against mouse B16F0 cells assessed as cell viability at 200 uM after 72 hrs by MTT assay; assay type: cell-based; conditions: read-out: Activity
Outline: (§2)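 B16-F0 cells were seeded at 5.0 × 10⁴ cells/well and allowed to adhere for 24 h at 37 °C. They were exposed for 72 h to compound at 200–10 µM or 50–6.25 µM, depending on compound series. MTT (5 mg/mL stock in PBS) was added for 4 h at 37 °C in 5% CO₂, then dissolved in isopropanol/0.04 N HCl and read at 590 nm. Viability is % of DMSO control; experiments were done twice.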

[7] = test system: B16-F0; experiment: Intracellular melanogenesis-stimulating activity in mouse B16F0 cells at 100 uM after 72 hrs by spectrophotometry relative to control; assay type: functional
[8] = test system: B16-F0; experiment: Intracellular melanogenesis-stimulating activity in mouse B16F0 cells after 72 hrs by spectrophotometry relative to control; assay type: functional, cell-based
Outline: (§3)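 Cells were seeded at 5.0 × 10⁴ cells/well, adhered for 24 h, then treated with compound for 72 h. After a PBS wash, cells were lysed in 1 M NaOH at 100 °C for 30 min to solubilize melanin. Lysate absorbance at 405 nm served as the intracellular melanin index, expressed as % of DMSO control. Experiments were done twice.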

[9] = Cytotoxicity against mouse B16F0 cells assessed as cell viability at 10 uM after 72 hrs by MTT assay; assay type: cell-based; conditions: read-out: Activity; outline: as §2
[10] = Cytotoxicity against mouse B16F0 cells assessed as cell viability at 100 uM after 72 hrs by MTT assay; assay type: cell-based; conditions: read-out: Activity; outline: as §2
[11] = test system: B16-F0; experiment: Intracellular melanogenesis-stimulating activity in mouse B16F0 cells at 50 uM after 72 hrs by spectrophotometry relative to control; assay type: functional; outline: as §3
[12] = test system: B16-F0; experiment: Extracellular melanogenesis-stimulating activity in mouse B16F0 cells at 12.5 uM after 72 hrs by spectrophotometry relative to control; assay type: functional; outline: as §1
[13] = Cytotoxicity against mouse B16F0 cells assessed as cell viability at 50 uM after 72 hrs by MTT assay; assay type: cell-based; conditions: read-out: Activity; outline: as §2
[14] = test system: B16-F0; experiment: Intracellular melanogenesis-stimulating activity in mouse B16F0 cells at 25 uM after 72 hrs by spectrophotometry relative to control; assay type: functional; outline: as §3
[15] = test system: B16-F0; experiment: Extracellular melanogenesis-stimulating activity in mouse B16F0 cells at 50 uM after 72 hrs by spectrophotometry relative to control; assay type: functional; outline: as §1
[16] = test system: B16-F0; experiment: Intracellular melanogenesis-stimulating activity in mouse B16F0 cells at 12.5 uM after 72 hrs by spectrophotometry relative to control; assay type: functional; outline: as §3
[17] = Cytotoxicity against mouse B16F0 cells assessed as cell viability at 25 uM after 72 hrs by MTT assay; assay type: cell-based; conditions: read-out: Activity; outline: as §2
[18] = test system: B16-F0; experiment: Extracellular melanogenesis-stimulating activity in mouse B16F0 cells at 25 uM after 72 hrs by spectrophotometry relative to control; assay type: functional; outline: as §1
[19] = Cytotoxicity against mouse B16F0 cells assessed as cell viability at 12.5 uM after 72 hrs by MTT assay; assay type: cell-based; conditions: read-out: Activity; outline: as §2
[20] = test system: B16-F0; experiment: Intracellular melanogenesis-stimulating activity in mouse B16F0 cells at 6.25 uM after 72 hrs by spectrophotometry relative to control; assay type: functional; outline: as §3
[21] = Cytotoxicity against mouse B16F0 cells assessed as cell viability at 6.25 uM after 72 hrs by MTT assay; assay type: cell-based; conditions: read-out: Activity; outline: as §2
[22] = test system: B16-F0; experiment: Extracellular melanogenesis-stimulating activity in mouse B16F0 cells at 6.25 uM after 72 hrs by spectrophotometry relative to control; assay type: functional; outline: as §1
[23] = test system: B16-F0; experiment: Induction of melanogenesis-stimulating activity in mouse B16F0 cells assessed as increase in p38-MAPK protein expression after 72 hrs by Western blotting analysis; assay type: functional, cell-based
Outline: (§4)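 B16 cells were treated for 72 h at 0–12.5 µM and lysed in RIPA with protease inhibitors (0 °C, 30 min). Lanes held 10 µg protein on 10% SDS–PAGE, transferred to PVDF and blocked with 2% BSA/TBST at 4 °C overnight. Primaries ran 2 h: MITF 1:1000, tyrosinase, TRP-1 and p-p38 1:200, TRP-2 and p38 1:100. HRP secondary was 1:5000 for 2 h, with ECL densitometry. GAPDH blotted; three independent experiments.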

[24] = test system: B16-F0; experiment: Induction of melanogenesis-stimulating activity in mouse B16F0 cells assessed as increase in MITF protein expression after 72 hrs by Western blotting analysis; assay type: functional, cell-based; outline: as §4
[25] = test system: B16-F0; experiment: Induction of melanogenesis-stimulating activity in mouse B16F0 cells assessed as increase in p-p38 MAPK level after 72 hrs by Western blotting analysis; assay type: functional, cell-based; outline: as §4
[26] = test system: B16-F0; experiment: Induction of melanogenesis-stimulating activity in mouse B16F0 cells assessed as increase in tyrosinase protein expression after 72 hrs by Western blotting analysis; assay type: functional, cell-based; outline: as §4
[27] = test system: B16-F0; experiment: Induction of melanogenesis-stimulating activity in mouse B16F0 cells assessed as increase in TRP-2 protein expression after 72 hrs by Western blotting analysis; assay type: functional, cell-based; outline: as §4
[28] = test system: B16-F0; experiment: Induction of melanogenesis-stimulating activity in mouse B16F0 cells assessed as increase in TRP-1 protein expression after 72 hrs by Western blotting analysis; assay type: functional, cell-based; outline: as §4
[29] = test system: B16-F0; experiment: Induction of melanogenesis-stimulating activity in mouse B16F0 cells assessed as increase in TRP-2 protein expression at 3.1 to 12.5 uM after 72 hrs by Western blotting analysis; assay type: functional, cell-based; outline: as §4
[30] = test system: B16-F0; experiment: Induction of melanogenesis-stimulating activity in mouse B16F0 cells assessed as increase in tyrosinase protein expression at 3.1 to 12.5 uM after 72 hrs by Western blotting analysis; assay type: functional, cell-based; outline: as §4
[31] = test system: B16-F0; experiment: Induction of melanogenesis-stimulating activity in mouse B16F0 cells assessed as increase in p-p38 MAPK level at 3.1 to 12.5 uM after 72 hrs by Western blotting analysis; assay type: functional, cell-based; outline: as §4
[32] = test system: B16-F0; experiment: Induction of melanogenesis-stimulating activity in mouse B16F0 cells assessed as increase in MITF protein expression at 3.1 to 12.5 uM after 72 hrs by Western blotting analysis; assay type: functional, cell-based; outline: as §4
[33] = test system: B16-F0; experiment: Induction of melanogenesis-stimulating activity in mouse B16F0 cells assessed as increase in TRP-1 protein expression at 3.1 to 12.5 uM after 72 hrs by Western blotting analysis; assay type: functional, cell-based; outline: as §4

Row | SMILES | Activity [12] [%] | Activity [14] [%] | Activity [16] [%] | viability at 72 h, 25 µM [17] [%] | Activity [18] [%] | viability at 72 h, 12.5 µM [19] [%] | Activity [20] [%] | viability at 72 h, 6.25 µM [21] [%] | Activity [22] [%] | also measured
1 | O=c1c(O[C@@H]2O[C@H](CO)[C@@H](O)[C@H](O)[C@H]2O)c(-c2ccc(O)c(O)c2)oc2cc(O)cc(O)c12 [ISOQUERCETIN] | – | – | – | – | – | – | – | – | – | Activity [1]: 86.1%; Activity [2]: 116.3%; Activity [3]: 91%; Activity [4]: 206.9%; Activity [5]: 85.1%; viability at 72 h, 200 µM [6]: 68.4%; Activity [7]: 157.1%; Activity [8]: Dose-dependent effect; viability at 72 h, 10 µM [9]: 105%; viability at 72 h, 100 µM [10]: 80.9%
2 | CC(=O)Oc1c(-c2ccc(O)c(O)c2)oc2cc(O)cc(O)c2c1=O | 87.6 | 114.3 | 99 | 120 | 102.6 | 110 | – | – | – | Activity [11]: 104.6%; viability at 72 h, 50 µM [13]: 110%; Activity [15]: 126.6%
3 | O=c1c(O[C@@H]2O[C@H](CO)[C@@H](O[C@@H]3O[C@H](CO)[C@@H](O)[C@H](O)[C@H]3O)[C@H](O)[C@H]2O)c(-c2ccc(O)c(O)c2)oc2cc(O)cc(O)c12 | – | – | – | – | – | – | – | – | – | Activity [1]: 85.2%; Activity [2]: 102.6%; Activity [3]: 83.3%; Activity [4]: 176%; Activity [5]: 91%; viability at 72 h, 200 µM [6]: 81.1%; Activity [7]: 126.8%; Activity [8]: Dose-dependent effect; viability at 72 h, 10 µM [9]: 99.6%; viability at 72 h, 100 µM [10]: 93.2%
4 | COc1ccc(-c2oc3cc(O)cc(O)c3c(=O)c2O)cc1O [TAMARIXETIN] | 95.1 | 106.9 | 133.5 | 101 | 97.9 | 103 | 125.6 | 104 | 97.5 | –
5 | COc1cc(O)c2c(=O)c(O)c(-c3ccc(OC)c(O)c3)oc2c1 [OMBUINE] | 98 | 100.5 | 106.1 | 101 | 100.1 | 101 | 110.2 | 99.7 | 100.5 | –
6 | COc1cc(O)c2c(=O)c(O)c(-c3ccc(O)c(O)c3)oc2c1 [RHAMNETIN] | 105.2 | 75.8 | 87.6 | 91.6 | 114.3 | 99.4 | 102.4 | 92.7 | 105.5 | –
7 | COc1cc(O)c2c(=O)c(OC)c(-c3ccc(OC)c(O)c3)oc2c1 [AYANIN] | 228 | 203.4 | 181.4 | 90.2 | 298.7 | 102 | 127.7 | 95.3 | 225.5 | Activity [23]: inactive; Activity [24]: Dose-dependent effect; Activity [25]: Dose-dependent effect; Activity [26]: Dose-dependent effect; Activity [27]: Dose-dependent effect; Activity [28]: Dose-dependent effect
8 | COc1c(-c2ccc(O)c(O)c2)oc2cc(O)cc(O)c2c1=O [3-O-METHYLQUERCETIN] | 124.1 | 146.5 | 137 | 88.1 | 130.8 | 98.2 | – | – | – | Activity [29]: Active; Activity [11]: 157.3%; Activity [30]: Active; viability at 72 h, 50 µM [13]: 74.4%; Activity [15]: 224.9%; Activity [31]: inactive; Activity [32]: inactive; Activity [33]: Active
9 | CC(=O)OC[C@H]1O[C@@H](Oc2c(-c3ccc(O)c(O)c3)oc3cc(O)cc(O)c3c2=O)[C@H](OC(C)=O)[C@@H](OC(C)=O)[C@@H]1OC(C)=O | 89.3 | 121.4 | 122.4 | 102 | 101.5 | 114 | – | – | – | Activity [11]: 148.4%; viability at 72 h, 50 µM [13]: 104%; Activity [15]: 96.1%
10 | O=c1c(O[C@@H]2O[C@H](CO)[C@@H](O[C@@H]3O[C@H](CO)[C@@H](O)[C@H](O)[C@H]3O)[C@H](O)[C@H]2O)c(-c2ccc(O[C@@H]3O[C@H](CO)[C@@H](O)[C@H](O)[C@H]3O)c(O)c2)oc2cc(O)cc(O)c12 | – | – | – | – | – | – | – | – | – | Activity [1]: 125.5%; Activity [2]: 137%; Activity [3]: 99.7%; Activity [4]: 190.5%; Activity [5]: 116%; viability at 72 h, 200 µM [6]: 74.8%; Activity [7]: 151.5%; Activity [8]: Dose-dependent effect; viability at 72 h, 10 µM [9]: 90%; viability at 72 h, 100 µM [10]: 86.8%
11 | COc1cc(O)c2c(=O)c(OC)c(-c3ccc(O)c(O)c3)oc2c1 | 304.3 | 187.6 | 171.2 | 54.1 | 265.5 | 60.4 | 134 | 80.4 | 222.8 | –
